ChEMBL document CHEMBL1122744, “2-Chloroethyl (methylsulfonyl)methanesulfonate and related (methylsulfonyl)methanesulfonates. Antineoplastic activity in vivo” (J Med Chem, 1984)
Values joined by “and” are separate entries in the source; they are usually repeats but may differ in a detail not shown here. Equal entries are not always repeated.

Assays:
[1] = Ratio of median survival times for non-survivors at dose 50 mg/kg in exp1; t= toxic; format: ADME, organism-based; set-up: dose 50 mg/kg; conditions: in vivo
[2] = Ratio of median survival times for non-survivors at dose 100 mg/kg in exp1; t=toxic; format: ADME, organism-based; set-up: dose 100 mg/kg; conditions: in vivo
How it was run: (§1)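 Mice were inoculated ip with 10^6 P388 leukemia cells on day 0. Groups of six (occasionally five) were dosed ip qd on days 1–5 with fresh suspensions; 30 mice served as untreated controls. Deaths were recorded daily up to day 60. T/C% compares the median survival of treated non-survivors (<60 days) with the control median. Medians used grouped data when there were no 30-day survivors, otherwise ungrouped data. t = toxic.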

[3] = Ratio of median survival times for non-survivors at dose 25 mg/kg in exp2; format: functional; how it was run: as §1
[4] = system: Mus musculus; assay: Mortality by day 5 expressed as number of mice died to the total treated at dose 200 mg/kg in exp1; 5/6; format: ADME, organism-based; set-up: dose 200 mg/kg; conditions: in vivo
[5] = Ratio of number of 60-day survivors to the total treated mice at dose 25 mg/kg in exp2; 1/6; format: functional
[6] = system: Mus musculus; assay: Median survival time of the treated control groups, in which there are no 30-day survivors at dose 25 mg/kg in exp1*-based on the four of six that survived bryond 5th day; format: functional
[7] = system: Mus musculus; assay: Median survival time of the untreated control groups, in which there are no 30-day survivors at dose 100 mg/kg in exp1; format: functional
[8] = system: Mus musculus; assay: Change in weight by day 5, obtained by subtracting treated groups of animals minus control groups of animals at dose 50 mg/kg in exp2; format: functional
How it was run: (§2)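 Mice were inoculated ip with 10^6 P388 leukemia cells on day 0, when treated and control mice weighed 19–22 g. Treatment was given ip once daily on days 1–5, within about 5 min of preparing the solution or suspension. Groups of six (occasionally five) were treated, with 30 untreated inoculated mice as controls. The day-5 weight change is the mean treated change minus the mean control change.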

[9] = system: Mus musculus; assay: Median survival time of the untreated control groups, in which there are no 30-day survivors at dose 12 mg/kg in exp2; format: functional
[10] = Ratio of number of 30-day survivors to the total treated mice at dose 25 mg/kg in exp1; 2/6; format: functional
[11] = Ratio of number of 30-day survivors to the total treated mice at dose 25 mg/kg in exp2; 3/6; format: functional
[12] = Ratio of number of 60-day survivors to the total treated mice at dose 25 mg/kg in exp1; 0/6; format: functional
[13] = system: Mus musculus; assay: Median survival time of the untreated control groups, in which there are no 30-day survivors at dose 25 mg/kg in exp1; format: functional
[14] = system: Mus musculus; assay: Change in weight by day 5, obtained by subtracting treated groups of animals minus control groups of animals at dose 25 mg/kg in exp1.; format: functional; how it was run: as §2
[15] = system: Mus musculus; assay: Change in weight by day 5, obtained by subtracting treated groups of animals minus control groups of animals at dose 25 mg/kg in exp2; format: functional; how it was run: as §2
[16] = Ratio of median survival times for non-survivors at dose 25 mg/kg in exp1*-based on the four of six that survived bryond 5th day; format: functional
[17] = system: Mus musculus; assay: Change in weight by day 5, obtained by subtracting treated groups of animals minus control groups of animals at dose 12 mg/kg in exp2; format: functional; how it was run: as §2
[18] = Ratio of median survival times for non-survivors at dose 12 mg/kg in exp2; format: functional; conditions: 12 mg/kg; how it was run: as §1
[19] = system: Mus musculus; assay: Mortality by day 5 expressed as number of mice died to the total treated at dose 50 mg/kg in exp1; 6/6; format: ADME, organism-based; set-up: dose 50 mg/kg; conditions: in vivo
[20] = system: Mus musculus; assay: Median survival time of the untreated control groups, in which there are no 30-day survivors at dose 25 mg/kg in exp2; format: functional
[21] = Ratio of number of 60-day survivors to the total treated mice at dose 25 mg/kg in exp2; 2/6; format: functional
[22] = system: Mus musculus; assay: Median survival time of the treated control groups, in which there are no 30-day survivors at dose 12 mg/kg in exp2; format: functional; conditions: 12 mg/kg
[23] = system: Mus musculus; assay: Median survival time of the treated control groups, in which there are no 30-day survivors at dose 25 mg/kg in exp2; format: functional
[24] = system: Mus musculus; assay: Mortality by day 5 expressed as number of mice died to the total treated at dose 25 mg/kg in exp2; 0/6; format: ADME, organism-based; set-up: dose 25 mg/kg; conditions: in vivo
[25] = system: Mus musculus; assay: Mortality by day 5 expressed as number of mice died to the total treated at dose 6 mg/kg in exp2; 0/6; format: ADME, organism-based; set-up: dose 6 mg/kg; conditions: in vivo
[26] = system: Mus musculus; assay: Mortality by day 5 expressed as number of mice died to the total treated at dose 25 mg/kg in exp1; 2/6; format: ADME, organism-based; set-up: dose 25 mg/kg; conditions: in vivo
[27] = system: Mus musculus; assay: Mortality by day 5 expressed as number of mice died to the total treated at dose 100 mg/kg in exp1; 6/6; format: ADME, organism-based; set-up: dose 100 mg/kg; conditions: in vivo
[28] = system: Mus musculus; assay: Median survival time of the untreated control groups, in which there are no 30-day survivors at dose 50 mg/kg in exp1; format: functional
[29] = system: Mus musculus; assay: Change in weight by day 5, obtained by subtracting treated groups of animals minus control groups of animals at dose 6 mg/kg in exp2; format: functional
How it was run: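 Mice were inoculated ip with 10^6 P388 leukemia cells on day 0 and weighed 19–22 g that day. Compound was given ip once daily on days 1–5, within about 5 min of preparing the solution or suspension, to groups of six (occasionally five). Thirty inoculated untreated mice served as controls. The value is the average weight change of treated mice minus that of controls on day 5.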

[30] = system: Mus musculus; assay: Median survival time of the treated control groups, in which there are no 30-day survivors at dose 150 mg/kg in exp2; format: functional
[31] = system: Mus musculus; assay: Mortality by day 5 expressed as number of mice died to the total treated at dose 100 mg/kg in exp1; 0/6; format: ADME, organism-based; set-up: dose 100 mg/kg; conditions: in vivo
[32] = Ratio of median survival times for non-survivors at dose 100 mg/kg in exp2; format: functional; how it was run: as §1
[33] = system: Mus musculus; assay: Mortality by day 5 expressed as number of mice died to the total treated at dose 100 mg/kg in exp2; 0/6; format: ADME, organism-based; set-up: dose 100 mg/kg; conditions: in vivo
[34] = Ratio of median survival times for non-survivors at dose 50 mg/kg in exp2; format: functional; how it was run: as §1
[35] = system: Mus musculus; assay: Median survival time of the treated control groups, in which there are no 30-day survivors at dose 200 mg/kg in exp1; format: functional
[36] = system: Mus musculus; assay: Median survival time of the treated control groups, in which there are no 30-day survivors at dose 100 mg/kg in exp1; format: functional
[37] = system: Mus musculus; assay: Median survival time of the untreated control groups, in which there are no 30-day survivors at dose 100 mg/kg in exp2; format: functional
[38] = system: Mus musculus; assay: Median survival time of the untreated control groups, in which there are no 30-day survivors at dose 200 mg/kg in exp1; format: functional
[39] = Ratio of median survival times for non-survivors at dose 150 mg/kg in exp2; format: functional; how it was run: as §1
[40] = Ratio of median survival times for non-survivors at dose 50 mg/kg in exp1; format: functional; set-up: unit: %; how it was run: as §1
[41] = system: Mus musculus; assay: Mortality by day 5 expressed as number of mice died to the total treated at dose 50 mg/kg in exp1; 0/6; format: ADME, organism-based; set-up: dose 50 mg/kg; conditions: in vivo
[42] = system: Mus musculus; assay: Median survival time of the treated control groups, in which there are no 30-day survivors at dose 50 mg/kg in exp1; format: functional
[43] = system: Mus musculus; assay: Mortality by day 5 expressed as number of mice died to the total treated at dose 200 mg/kg in exp1; 0/6; format: ADME, organism-based; set-up: dose 200 mg/kg; conditions: in vivo
[44] = system: Mus musculus; assay: Change in weight by day 5, obtained by subtracting treated groups of animals minus control groups of animals at dose 100 mg/kg in exp2; format: functional; how it was run: as §2
[45] = Ratio of median survival times for non-survivors at dose 100 mg/kg in exp1; format: functional; set-up: unit: %; how it was run: as §1
[46] = system: Mus musculus; assay: Change in weight by day 5, obtained by subtracting treated groups of animals minus control groups of animals at dose 50 mg/kg in exp1.; format: functional; how it was run: as §2
[47] = system: Mus musculus; assay: Median survival time of the untreated control groups, in which there are no 30-day survivors at dose 150 mg/kg in exp2; format: functional
[48] = system: Mus musculus; assay: Median survival time of the treated control groups, in which there are no 30-day survivors at dose 50 mg/kg in exp2; format: functional
[49] = system: Mus musculus; assay: Change in weight by day 5, obtained by subtracting treated groups of animals minus control groups of animals at dose 200 mg/kg in exp1.; format: functional; conditions: 200 mg/kg; how it was run: as §2
[50] = system: Mus musculus; assay: Median survival time of the treated control groups, in which there are no 30-day survivors at dose 100 mg/kg in exp2; format: functional
[51] = Ratio of median survival times for non-survivors at dose 200 mg/kg in exp1; t= toxic; format: ADME, organism-based; set-up: dose 200 mg/kg; conditions: in vivo; how it was run: as §1
[52] = system: Mus musculus; assay: Change in weight by day 5, obtained by subtracting treated groups of animals minus control groups of animals at dose 150 mg/kg in exp2; format: functional; how it was run: as §2
[53] = system: Mus musculus; assay: Mortality by day 5 expressed as number of mice died to the total treated at dose 150 mg/kg in exp2; 0/6; format: ADME, organism-based; set-up: dose 150 mg/kg; conditions: in vivo
[54] = system: Mus musculus; assay: Mortality by day 5 expressed as number of mice died to the total treated at dose 100 mg/kg in exp1; 2/6; format: ADME, organism-based; set-up: dose 100 mg/kg; conditions: in vivo
[55] = system: Mus musculus; assay: Mortality by day 5 expressed as number of mice died to the total treated at dose 25 mg/kg in exp1; 0/6; format: ADME, organism-based; set-up: dose 25 mg/kg; conditions: in vivo
[56] = system: Mus musculus; assay: Change in weight by day 5, obtained by subtracting treated groups of animals minus control groups of animals at dose 100 mg/kg in exp1.; format: functional; how it was run: as §2
[57] = system: Mus musculus; assay: Median survival time of the treated control groups, in which there are no 30-day survivors at dose 25 mg/kg in exp1; format: functional

## CS(=O)(=O)CS(=O)(=O)OCCF
[1]
  Ratio: Toxic
[2]
  Ratio: Toxic
[3]
  Ratio: 286
[4]
  Mortality: 5
[5]
  Ratio: 1
[6]
  Median survival time: 31
[7]
  Median survival time: 11.2
[8]
  Change in weight: -4.8
[9]
  Median survival time: 10.5
[10]
  Ratio: 2
[11]
  Ratio: 3
[12]
  Ratio: 0
[13]
  Median survival time: 11.2
[14]
  Change in weight: -4.3
[15]
  Change in weight: -5.6
[16]
  Ratio: 277
[17]
  Change in weight: -3.7
[18]
  Ratio: 188 and 142
[19]
  Mortality: 6
[20]
  Median survival time: 10.5
[21]
  Ratio: 2
[22]
  Median survival time: 19.8 and 15
[23]
  Median survival time: 30
[24]
  Mortality: 0
[25]
  Mortality: 0
[26]
  Mortality: 2
[27]
  Mortality: 6
[28]
  Median survival time: 11.2
[29]
  Change in weight: -1.8

## CCOS(=O)(=O)CS(C)(=O)=O
[30]
  Median survival time: 11
[31]
  Mortality: 0
[32]
  Ratio: 170
[33]
  Mortality: 0
[7]
  Median survival time: 11.2
[34]
  Ratio: 133
[35]
  Median survival time: 6.9
[36]
  Median survival time: 18
[37]
  Median survival time: 10.5
[8]
  Change in weight: -1.8
[38]
  Median survival time: 11.2
[39]
  Ratio: 104
[40]
  Ratio: 118
[41]
  Mortality: 0
[42]
  Median survival time: 13.3
[43]
  Mortality: 0
[44]
  Change in weight: -4.3
[45]
  Ratio: 160
[46]
  Change in weight: -1.4
[47]
  Median survival time: 10.5
[48]
  Median survival time: 14
[49]
  Change in weight: -5 and -3.4
[50]
  Median survival time: 17.9
[51]
  Ratio: Toxic
[52]
  Change in weight: -5.4
[28]
  Median survival time: 11.2
[53]
  Mortality: 0

## CS(=O)(=O)OCCBr
[54]
  Mortality: 2
[7]
  Median survival time: 11.1
[36]
  Median survival time: 11.8
[55]
  Mortality: 0
[56]
  Change in weight: -3
[13]
  Median survival time: 11.1
[14]
  Change in weight: -0.7
[40]
  Ratio: 110
[41]
  Mortality: 0
[42]
  Median survival time: 12.3
[45]
  Ratio: 106
[57]
  Median survival time: 12
[27]
  Mortality: 6
[28]
  Median survival time: 11.1
